Experimental data as given in paper PMC8556866 (Bioorganic Chemistry, 2021).

Assays:
[1] = test system: intracellular reactive oxygen species (ROS) in HPAepiC cells; assay: Intracellular ROS measurement with DCFH-DA after H2O2; type: cell-based; settings: 50 μM H2O2 in HPAepiC cells; 10 μM ebselen/EBs, NAC 10 mM
Procedure, shortened: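 HPAepiC cells were cultured 24 h in 35-mm dishes, exposed to 50 μM H₂O₂ for 1 h and washed three times. They were then given 10 μM test compound for 24 h, with 10 mM NAC as positive control. Cells were loaded with 10 μM DCFH-DA for 30 min at 37 °C in the dark, washed with PBS and imaged confocally (Ex 488 nm, Em 520–570 nm). Relative fluorescence intensity was scored.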

HPAepiC cells = assay: ROS-induced cell death; type: cell-based; settings: 50 μM H2O2 in HPAepiC cells; 10 μM ebselen/EBs, NAC 10 mM, 24 h
Procedure, shortened: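 HPAepiC cells were exposed to 50 μM H₂O₂ for 1 h, then washed three times with fresh medium. Medium with 10 μM test compound or 10 mM NAC was added for 24 h before cell death was assessed.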

SARS-CoV-2 Mpro [2] = biological target: T1, SARS-CoV-2 Mpro (Severe acute respiratory syndrome coronavirus 2, UniProt P0DTD1); assay: biochemical; settings: read-out: %Inhibition @0.3 μM
SARS-CoV-2 Mpro [3] = biological target: T1, SARS-CoV-2 Mpro; assay: HPLC assay for inhibition of Mpro; type: biochemical; settings: 0.3 μM compound, Mpro 0.2 μM; about 70% hydrolysis with Mpro alone
SARS-CoV-2 virus = type: cell-based; settings: read-out: IC50 of inhibition of SARS-CoV-2 viral replication
SARS-CoV-2 Mpro [4] = biological target: T1, SARS-CoV-2 Mpro; type: binding

SMILES | intracellular ROS level (DCFH-DA fluorescence) [1] | ROS induced cell death (HPAepiC cells) | inhibition at 0.3 µM (SARS-CoV-2 Mpro [2]) | substrate hydrolysis (SARS-CoV-2 Mpro [3]) | IC50 (SARS-CoV-2 virus) | covalent binding to Mpro (peptide modified) (SARS-CoV-2 Mpro [4])
CC(=O)N[C@@H](CS)C(=O)O [NAC, N-Acetyl-L-cysteine] | scavenged the intracellular ROS | reversed the cytotoxicity induced by ROS | – | – | – | –
O=c1c2ccccc2[se]n1-c1ccccc1 [Ebselen] | dramatically decreased | dramatically decreased | 61.2 ± 0.76% | 30% | 24.6 µM | identified to bind to ebselen
